# Assay results as given in ChEMBL document CHEMBL1772977, “Synthesis and biological evaluation of novel 4-benzylpiperazine ligands for sigma-1 receptor imaging” (Bioorg Med Chem, 2011).
# Experiments:
# Assay type in all cases: ADME, organism-based
# [1] = test system: Thyroid gland; assay: Biodistribution in ICR mouse thyroid at 1 uCi, iv after 30 mins postinjection; settings: in vivo, 0.5 h
# In short: (§1)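 Female ICR mice (18–22 g, n = 5) received HPLC-purified radioiodinated tracer by tail vein (0.1 mL, 1 µCi). They were killed by cervical fracture at 15, 30, 60, 120 or 240 min post-injection. Blood and organs were removed, weighed and gamma-counted. Uptake is expressed as %ID/g, mean ± SD, n = 4–5.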
# [2] = test system: Mus musculus; assay: Biodistribution in ICR mouse small intestine at 1 uCi, iv after 120 mins postinjection; settings: in vivo, 2 h
# In short: (§2)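 Female ICR mice (18–22 g, n = 5) received HPLC-purified radiotracer by tail vein (0.1 mL). They were killed by cervical fracture at the stated times. Blood and organs were removed, weighed and gamma-counted. Uptake expressed as percent injected dose per gram of tissue (%ID/g), given as mean with SD.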
# [3] = test system: Thyroid gland; assay: Biodistribution in ICR mouse thyroid at 1 uCi, iv after 120 mins postinjection; settings: in vivo, 2 h; in short: as §1
# [4] = test system: Brain; assay: Biodistribution in ICR mouse brain at 1 uCi, iv after 60 mins postinjection; settings: in vivo, 1 h; in short: as §2
# [5] = test system: Muscle tissue; assay: Biodistribution in ICR mouse muscle at 1 uCi, iv after 30 mins postinjection; settings: in vivo, 0.5 h; in short: as §2
# [6] = test system: Heart; assay: Biodistribution in ICR mouse heart at 1 uCi, iv after 30 mins postinjection; settings: in vivo, 0.5 h; in short: as §2
# [7] = test system: Thyroid gland; assay: Biodistribution in ICR mouse thyroid at 1 uCi, iv after 60 mins postinjection; settings: in vivo, 1 h; in short: as §1
# [8] = test system: Liver; assay: Biodistribution in ICR mouse liver at 1 uCi, iv after 120 mins postinjection; settings: in vivo, 2 h; in short: as §2
# [9] = test system: Lung; assay: Biodistribution in ICR mouse lung at 1 uCi, iv after 120 mins postinjection; settings: in vivo, 2 h; in short: as §2
# [10] = test system: Muscle tissue; assay: Biodistribution in ICR mouse muscle at 1 uCi, iv after 15 mins postinjection; settings: in vivo, 0.25 h; in short: as §2
# [11] = test system: Blood; assay: Biodistribution in ICR mouse blood at 1 uCi, iv after 120 mins postinjection; settings: in vivo, 2 h; in short: as §2
# [12] = test system: Blood; assay: Biodistribution in ICR mouse blood at 1 uCi, iv after 60 mins postinjection; settings: in vivo, 1 h; in short: as §2
# [13] = test system: Stomach; assay: Biodistribution in ICR mouse stomach at 1 uCi, iv measured per organ after 15 mins postinjection; settings: in vivo, 0.25 h
# [14] = test system: Liver; assay: Biodistribution in ICR mouse liver at 1 uCi, iv after 60 mins postinjection; settings: in vivo, 1 h; in short: as §2
# [15] = test system: Brain; assay: Biodistribution in ICR mouse brain at 1 uCi, iv after 30 mins postinjection; settings: in vivo, 0.5 h; in short: as §2
# [16] = test system: Liver; assay: Biodistribution in ICR mouse liver at 1 uCi, iv after 240 mins postinjection; settings: in vivo, 4 h; in short: as §2
# [17] = test system: Stomach; assay: Biodistribution in ICR mouse stomach at 1 uCi, iv measured per organ after 30 mins postinjection; settings: in vivo, 0.5 h
# [18] = test system: Muscle tissue; assay: Biodistribution in ICR mouse muscle at 1 uCi, iv after 120 mins postinjection; settings: in vivo, 2 h; in short: as §2
# [19] = test system: Blood; assay: Biodistribution in ICR mouse blood at 1 uCi, iv after 15 mins postinjection; settings: in vivo, 0.25 h; in short: as §2
# [20] = test system: Kidney; assay: Biodistribution in ICR mouse kidney at 1 uCi, iv after 60 mins postinjection; settings: in vivo, 1 h; in short: as §2
# [21] = test system: Heart; assay: Biodistribution in ICR mouse heart at 1 uCi, iv after 15 mins postinjection; settings: in vivo, 0.25 h; in short: as §2
# [22] = test system: Kidney; assay: Biodistribution in ICR mouse kidney at 1 uCi, iv after 240 mins postinjection; settings: in vivo, 4 h; in short: as §2
# [23] = test system: Liver; assay: Biodistribution in ICR mouse liver at 1 uCi, iv after 30 mins postinjection; settings: in vivo, 0.5 h; in short: as §2
# [24] = test system: Stomach; assay: Biodistribution in ICR mouse stomach at 1 uCi, iv measured per organ after 120 mins postinjection; settings: in vivo, 2 h
# [25] = test system: Muscle tissue; assay: Biodistribution in ICR mouse muscle at 1 uCi, iv after 60 mins postinjection; settings: in vivo, 1 h; in short: as §2
# [26] = test system: Mus musculus; assay: Biodistribution in ICR mouse small intestine at 1 uCi, iv after 15 mins postinjection; settings: in vivo, 0.25 h; in short: as §2
# [27] = test system: Spleen; assay: Biodistribution in ICR mouse spleen at 1 uCi, iv after 120 mins postinjection; settings: in vivo, 2 h; in short: as §2
# [28] = test system: Spleen; assay: Biodistribution in ICR mouse spleen at 1 uCi, iv after 15 mins postinjection; settings: in vivo, 0.25 h; in short: as §2
smiles,measurement,setting,value
[125I]c1ccc(CN2CCN(Cc3ccc4c(c3)OCO4)CC2)cc1,Drug uptake,[1],2.3 % ID/g
same,Drug uptake,[2],10.73 % ID/g
same,Drug uptake,[3],1.4 % ID/g
same,Drug uptake,[4],4.63 % ID/g
same,Drug uptake,[5],1.78 % ID/g
same,Drug uptake,[6],2.79 % ID/g
same,Drug uptake,[7],1.53 % ID/g
same,Drug uptake,[8],5.08 % ID/g
same,Drug uptake,[9],4.91 % ID/g
same,Drug uptake,[10],2.35 % ID/g
same,Drug uptake,[11],0.77 % ID/g
same,Drug uptake,[12],0.81 % ID/g
same,Drug uptake,[13],2.32 %ID
same,Drug uptake,[14],5.68 % ID/g
same,Drug uptake,[15],4.96 % ID/g
same,Drug uptake,[16],3.95 % ID/g
same,Drug uptake,[17],2.12 %ID
same,Drug uptake,[18],1.06 % ID/g
same,Drug uptake,[19],1.34 % ID/g
same,Drug uptake,[20],8.73 % ID/g
same,Drug uptake,[21],3.98 % ID/g
same,Drug uptake,[22],6.89 % ID/g
same,Drug uptake,[23],6.39 % ID/g
same,Drug uptake,[24],2.54 %ID
same,Drug uptake,[25],1.5 % ID/g
same,Drug uptake,[26],5.77 % ID/g
same,Drug uptake,[27],4.79 % ID/g
same,Drug uptake,[28],6.68 % ID/g
